ChEMBL document CHEMBL4673173, “Cyrene(TM) is a green alternative to DMSO as a solvent for antibacterial drug discovery against ESKAPE pathogens” (RSC Med Chem, 2020)
In brackets after ≈: the same amount, converted by molar mass. Where a name gives a salt, the structure may show the parent alone. Activity calls are given as the source filed them. No cut-off for these calls is given here. Bridge positions count the residues as written; N and C are the ends. Square brackets hold non-standard residues; d marks the D form. Peptide text beside a SMILES is read from it. * marks the point of attachment. X1 = CC[C@H](C)CCCCC(=O)*; Dab = NCC[C@H](N)C(=O)O

Experiments:
Staphylococcus aureus [1] = experiment: Antibacterial activity against Staphylococcus aureus ATCC 43300 by broth microdilution method; type: functional
Procedure, shortened: (§1)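 Antibiotics were dissolved as stock solutions in either DMSO or Cyrene™, neat or mixed with water, at 5–10 mM (stock). Each drug was tested in parallel with both vehicles. Growth inhibition was read as MIC80 […]. NA means no activity at the highest concentration tested.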

Enterococcus faecalis [2] = experiment: Antibacterial activity against Enterococcus faecalis ATCC 51299 by broth microdilution method; type: functional; procedure, shortened: as §1
Acinetobacter baumannii [3] = experiment: Antibacterial activity against Acinetobacter baumannii ATCC 19606 by broth microdilution method; type: functional, ATCC 19606 = CIP 70.34 = JCM 6841; procedure, shortened: as §1
Pseudomonas aeruginosa [4] = experiment: Antibacterial activity against Pseudomonas aeruginosa […] by broth microdilution method; type: functional; procedure, shortened: as §1
Escherichia coli [5] = experiment: Antibacterial activity against Escherichia coli ATCC 25922 by broth microdilution method; type: functional; procedure, shortened: as §1
Klebsiella pneumoniae [6] = experiment: Antibacterial activity against Klebsiella pneumoniae ATCC 700603 by broth microdilution method; type: functional; procedure, shortened: as §1
Escherichia coli [7] = experiment: Antibacterial activity against Escherichia coli ATCC 25922 using cyrene as solvent by broth microdilution method; type: functional
Enterococcus faecalis [8] = details: ATCC 51299
Klebsiella pneumoniae [9] = experiment: Antibacterial activity against Klebsiella pneumoniae ATCC 700603 using DMSO as solvent by broth microdilution method; type: functional
Klebsiella pneumoniae [10] = experiment: Antibacterial activity against Klebsiella pneumoniae ATCC 700603 using cyrene as solvent by broth microdilution method; type: functional
Staphylococcus aureus [11] = details: ATCC 43300
Acinetobacter baumannii [12] = experiment: Antibacterial activity against Acinetobacter baumannii ATCC 19606 using DMSO as solvent by broth microdilution method; type: functional; details: ATCC 19606 = CIP 70.34 = JCM 6841
Pseudomonas aeruginosa [13] = experiment: Antibacterial activity against Pseudomonas aeruginosa ATCC 27893 using cyrene as solvent by broth microdilution method; type: functional
Acinetobacter baumannii [14] = experiment: Antibacterial activity against Acinetobacter baumannii ATCC 19606 using cyrene as solvent by broth microdilution method; type: functional; details: ATCC 19606 = CIP 70.34 = JCM 6841
Escherichia coli [15] = experiment: Antibacterial activity against Escherichia coli ATCC 25922 using DMSO as solvent by broth microdilution method; type: functional
Enterococcus faecalis [16] = details: ATCC 51299; remark: listed apart in the source
Pseudomonas aeruginosa [17] = experiment: Antibacterial activity against Pseudomonas aeruginosa ATCC 27893 using DMSO as solvent by broth microdilution method; type: functional
Staphylococcus aureus [18] = details: ATCC 43300; remark: listed apart in the source
Enterococcus faecalis [19] = experiment: microbe, parasite or virus in culture; type: functional; details: ATCC 51299
Staphylococcus aureus [20] = experiment: microbe, parasite or virus in culture; type: functional; details: ATCC 43300
Enterococcus faecalis [21] = experiment: microbe, parasite or virus in culture; type: functional; details: ATCC 51299; remark: listed apart in the source
Staphylococcus aureus [22] = experiment: microbe, parasite or virus in culture; type: functional; details: ATCC 43300; remark: listed apart in the source
Klebsiella pneumoniae [23] = details: 700603
Pseudomonas aeruginosa [24] = details: ATCC 27893
Acinetobacter baumannii [25] = details: ATCC 19606 = CIP 70.34 = JCM 6841
Klebsiella pneumoniae [26] = details: 700603; remark: listed apart in the source
Acinetobacter baumannii [27] = details: ATCC 19606 = CIP 70.34 = JCM 6841; remark: listed apart in the source
Escherichia coli [28] = details: ATCC 25922
Escherichia coli [29] = details: ATCC 25922; remark: listed apart in the source
Pseudomonas aeruginosa [30] = details: ATCC 27893; remark: listed apart in the source

Row | Compound | MIC80 (Escherichia coli [7]) [µM] | MIC80 (Enterococcus faecalis [8]) | MIC80 (Klebsiella pneumoniae [9]) [µM] | MIC80 (Klebsiella pneumoniae [10]) [µM] | MIC80 (Acinetobacter baumannii [12]) [µM] | MIC80 (Pseudomonas aeruginosa [13]) [µM] | MIC80 (Acinetobacter baumannii [14]) [µM] | MIC80 (Escherichia coli [15]) [µM] | MIC80 (Enterococcus faecalis [16]) | MIC80 (Pseudomonas aeruginosa [17]) [µM] | MIC80 (Enterococcus faecalis [19]) [µM] | MIC80 (Staphylococcus aureus [20]) [µM] | MIC80 (Enterococcus faecalis [21]) [µM] | MIC80 (Staphylococcus aureus [22]) [µM] | MIC80 (Klebsiella pneumoniae [23]) | MIC80 (Klebsiella pneumoniae [26]) | other results
1 | O=C1CC[C@H]2CO[C@@H]1O2 | – | – | – | – | – | – | – | – | – | – | – | – | – | – | – | – | MIC80 (Staphylococcus aureus [1]): 8 %v/v; MIC80 (Enterococcus faecalis [2]): 4 %v/v; MIC80 (Acinetobacter baumannii [3]): 8 %v/v; MIC80 (Pseudomonas aeruginosa [4]): 8 %v/v; MIC80 (Escherichia coli [5]): 5 %v/v; MIC80 (Klebsiella pneumoniae [6]): 8 %v/v
2 | CC[C@H](C)CCCCC(=O)N[C@@H](CCN)C(=O)N[C@H](C(=O)N[C@@H](CCN)C(=O)N[C@H]1CCNC(=O)[C@H]([C@@H](C)O)NC(=O)[C@H](CCN)NC(=O)[C@H](CCN)NC(=O)[C@H](CC(C)C)NC(=O)[C@@H](Cc2ccccc2)NC(=O)[C@H](CCN)NC1=O)[C@@H](C)O (X1-[Dab]T[Dab][Dab][Dab][dF]L[Dab][Dab]T; lactam 4-C) | 1.6 (≈ 1.93 µg/mL) | inactive | 1.6 (≈ 1.93 µg/mL) | 1.6 (≈ 1.93 µg/mL) | 1.6 (≈ 1.93 µg/mL) | 3.1 (≈ 3.73 µg/mL) | 1.6 (≈ 1.93 µg/mL) | 1.6 (≈ 1.93 µg/mL) | inactive | 3.1 (≈ 3.73 µg/mL) | – | – | – | – | – | – | MIC80 (Staphylococcus aureus [11]): inactive; MIC80 (Staphylococcus aureus [18]): inactive
3 | O=C(O)c1cn(C2CC2)c2cc(N3CCNCC3)c(F)cc2c1=O [CIPROFLOXACIN HYDROCHLORIDE] | – | – | 0.39 | 0.39 | 1.6 | 0.39 | 1.6 | – | – | 0.39 | 0.39 | 1.6 | 0.39 | 1.6 | – | – | –
4 | C[S+](C)[O-] [DIMETHYL SULFOXIDE] | – | – | – | – | – | – | – | – | – | – | – | – | – | – | – | – | MIC80 (Staphylococcus aureus [1]): 16 %v/v; MIC80 (Enterococcus faecalis [2]): 8 %v/v; MIC80 (Acinetobacter baumannii [3]): 16 %v/v; MIC80 (Pseudomonas aeruginosa [4]): 16 %v/v; MIC80 (Escherichia coli [5]): 10 %v/v; MIC80 (Klebsiella pneumoniae [6]): 16 %v/v
5 | C[C@H]1COc2c(N3CCN(C)CC3)c(F)cc3c(=O)c(C(=O)O)cn1c23 [LEVOFLOXACIN] | 0.019 (≈ 0.00687 µg/mL) | – | 0.78 (≈ 0.282 µg/mL) | 0.78 (≈ 0.282 µg/mL) | 0.39 (≈ 0.141 µg/mL) | 1.6 (≈ 0.578 µg/mL) | 0.39 (≈ 0.141 µg/mL) | 0.019 (≈ 0.00687 µg/mL) | – | 1.6 (≈ 0.578 µg/mL) | 0.39 (≈ 0.141 µg/mL) | 0.78 (≈ 0.282 µg/mL) | 0.19 (≈ 0.0687 µg/mL) | 0.78 (≈ 0.282 µg/mL) | – | – | –
6 | CC1(C)S[C@@H]2[C@H](NC(=O)Cc3ccccc3)C(=O)N2[C@H]1C(=O)O [PENICILLIN G SODIUM] | – | inactive | – | – | – | – | – | – | inactive | – | – | 34 | – | 34 | inactive | inactive | MIC80 (Pseudomonas aeruginosa [24]): inactive; MIC80 (Acinetobacter baumannii [25]): inactive; MIC80 (Acinetobacter baumannii [27]): inactive; MIC80 (Escherichia coli [28]): inactive; MIC80 (Escherichia coli [29]): inactive; MIC80 (Pseudomonas aeruginosa [30]): inactive
7 | CN(C)[C@@H]1C(O)=C(C(N)=O)C(=O)[C@@]2(O)C(O)=C3C(=O)c4c(O)cccc4[C@@](C)(O)[C@H]3C[C@@H]12 [TETRACYCLINE] | 3.13 (≈ 1.39 µg/mL) | inactive | – | – | 25 (≈ 11.1 µg/mL) | 25 (≈ 11.1 µg/mL) | 12.5 (≈ 5.56 µg/mL) | 3.13 (≈ 1.39 µg/mL) | inactive | 25 (≈ 11.1 µg/mL) | – | 0.78 (≈ 0.347 µg/mL) | – | 0.78 (≈ 0.347 µg/mL) | inactive | inactive | –
8 | NC[C@H]1O[C@H](O[C@H]2[C@H](O)[C@@H](O[C@H]3O[C@H](CO)[C@@H](O)[C@H](N)[C@H]3O)[C@H](N)C[C@@H]2N)[C@H](N)C[C@@H]1O [TOBRAMYCIN] | 0.78 (≈ 0.365 µg/mL) | inactive | 13 (≈ 6.08 µg/mL) | 13 (≈ 6.08 µg/mL) | 3.1 (≈ 1.45 µg/mL) | 1.6 (≈ 0.748 µg/mL) | 3.1 (≈ 1.45 µg/mL) | 0.78 (≈ 0.365 µg/mL) | inactive | 1.6 (≈ 0.748 µg/mL) | – | – | – | – | – | – | MIC80 (Staphylococcus aureus [11]): inactive; MIC80 (Staphylococcus aureus [18]): inactive
9 | CN[C@H](CC(C)C)C(=O)N[C@H]1C(=O)N[C@@H](CC(N)=O)C(=O)N[C@H]2C(=O)N[C@H]3C(=O)N[C@H](C(=O)N[C@H](C(=O)O)c4cc(O)cc(O)c4-c4cc3ccc4O)[C@H](O)c3ccc(c(Cl)c3)Oc3cc2cc(c3O[C@@H]2O[C@H](CO)[C@@H](O)[C@H](O)[C@H]2O[C@H]2C[C@](C)(N)[C@H](O)[C@H](C)O2)Oc2ccc(cc2Cl)[C@H]1O [VANCOMYCIN HYDROCHLORIDE] | – | – | – | – | – | – | – | – | – | – | 13 | 0.39 | 13 | 0.39 | inactive | inactive | MIC80 (Pseudomonas aeruginosa [24]): inactive; MIC80 (Acinetobacter baumannii [25]): inactive; MIC80 (Acinetobacter baumannii [27]): inactive; MIC80 (Escherichia coli [28]): inactive; MIC80 (Escherichia coli [29]): inactive; MIC80 (Pseudomonas aeruginosa [30]): inactive
